Assay outcomes: PubChem, several laboratories
m5-HT2A agonist – mouse Htr2a agonists via beta-arrestin recruitment, primary screen, cell-based, luminescence | 5-hydroxytryptamine receptor 2A (Mus musculus), P35363 | CHO-K1 mHTR2A beta-arrestin complementation; percent of 30 µM serotonin response | activation, % at 7.6 µM | 0.66% of 360,000 active | AID 624169, 2012;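 active = activation above a run cutoff, the mean activation of all tested compounds plus 3 SD, cut at about 14% in these data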;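 note: 0% = plate median of compound wells and 100% = 30 µM serotonin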
Target sequence (P35363 whole entry, looked up): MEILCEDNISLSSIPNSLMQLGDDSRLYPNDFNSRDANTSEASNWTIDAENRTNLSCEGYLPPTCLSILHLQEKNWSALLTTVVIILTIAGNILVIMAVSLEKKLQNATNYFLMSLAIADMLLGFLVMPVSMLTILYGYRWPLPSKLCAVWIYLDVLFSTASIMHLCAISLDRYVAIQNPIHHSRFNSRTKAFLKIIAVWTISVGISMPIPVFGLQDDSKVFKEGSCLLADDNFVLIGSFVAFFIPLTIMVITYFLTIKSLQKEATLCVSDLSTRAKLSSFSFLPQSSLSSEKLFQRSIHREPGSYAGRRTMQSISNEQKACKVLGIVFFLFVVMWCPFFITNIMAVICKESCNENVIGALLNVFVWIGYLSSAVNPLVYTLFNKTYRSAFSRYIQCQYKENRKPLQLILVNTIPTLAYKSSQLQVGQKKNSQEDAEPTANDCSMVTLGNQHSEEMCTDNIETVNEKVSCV
Tb MetRS inh – T. brucei MetRS inhibitors, primary screen, biochemical, luminescence; purified T. brucei MetRS, ATP depletion, Kinase-Glo luminescence; inhibition, % at 11.9 µM; 0.4% of 360,000 active; AID 624268, 2012;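 active = inhibition above a per-plate cutoff of the control wells' mean inhibition plus 3 SD, cut at about 5.5% in these data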;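 note: 0% = DMSO wells median and 100% = median of wells with control inhibitor compound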
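Material: parasite MetRS enzyme / Replication: singlicate, one well per compound / Signal: luminescence of leftover ATP / Schedule: 2 h aminoacylation at 25 °C after 15 min preincubation / Medium: HEPES-MgCl2-KCl buffer plus DTT, spermine, BSA, pyrophosphatase / Doses: 11.9 µM single point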
MsrA inhibitor – bovine MsrA enzyme inhibitors, primary screen, biochemical, absorbance, HTS. Methionine sulfoxide reductase A (Bos taurus). purified bovine MsrA, absorbance read-out. inhibition, % at 15.5 µM. 0.75% of 360,000 active;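 note: 0% = vehicle wells with enzyme and 100% = reference inhibitor wells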
AHR act – AHR activators, primary screen, cell-based, luminescence, luciferase reporter, human; AHR-responsive luciferase reporter cells; 2.5% of 320,000 active; activation, % at 5 µM; Aryl hydrocarbon receptor (Homo sapiens), P35869; AID 2796, 2010; in the data active = activation above about 47%;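 note: 0% = vehicle wells and 100% = reference agonist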
AI-2 QS mod – Vibrio harveyi AI-2 quorum sensing modulators, primary screen, JMH597 strain, luminescence/OD600 ratio; Vibrio harveyi JMH597 AI-2 luminescence/OD600 ratio, 9 h; hits give low values; strain lacks LuxN and CqsS sensors; 0 = neutral-control median; activity change, % at 7.5 µM; 0.4% of 300,000 active; AID 2094, 2009; in the data active = activity change below about -75%, passing the limit was not always enough;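 note: luminescence divided by OD600 gain over 9 h not by final OD600 alone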
bovine MsrA act – bovine MsrA enzyme activators, primary screen, biochemical, absorbance, HTS. purified bovine MsrA, absorbance read-out. activation, % at 10.6 µM. 0.3% of 360,000 active. AID 602163, 2012; in the data active = activation above about 7.5%;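 note: 0% = vehicle and 100% = reference activator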
MsrA conf – bovine MsrA inhibitors, retest, confirmation, biochemical, absorbance, HTS; shares compounds with MsrA inhibitor; purified bovine MsrA, absorbance read-out; 41% of 2,300 active; inhibition, % at 15.5 µM;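 note: coupled to thioredoxin reductase with NADPH and selenocystamine and DMSO as substrate; 0% = vehicle only and 100% = full effect of reference inhibitor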
The depositor's hits bear a star. This is a sample that favours compounds with a hit; in the whole collection about 4.4% have one here. Cut-off read from the data, not from the text of the source, unless noted: active = inhibition above about 4.5%; inactive = the rest.

`Cc1ccc(C2(C)NC(=O)N(CC(=O)NC(=O)NC(C)(C)C)C2=O)cc1` (centres undefined) gave m5-HT2A agonist -3, Tb MetRS inh 0, MsrA inhibitor 0, AHR act -1, AI-2 QS mod 7 and bovine MsrA act -1.
`Cc1ccc(C(=O)N/N=C\c2cccnc2)s1` gave m5-HT2A agonist 0, Tb MetRS inh 0, MsrA inhibitor 2, AHR act 21, AI-2 QS mod 16 and bovine MsrA act -2.
For O=C(N/N=C/c1ccc(O)cc1O)c1ccncc1 the results were m5-HT2A agonist 4, Tb MetRS inh 1, MsrA inhibitor 4.9*, AHR act 2, AI-2 QS mod 101, bovine MsrA act -1 and MsrA conf 4.
Screening CC1CN(C(=O)/C=C/c2ccc3c(c2)OCO3)CC(C)O1 (centres undefined) returned m5-HT2A agonist -3, Tb MetRS inh -1, MsrA inhibitor 6.0*, AHR act 60*, AI-2 QS mod 1, bovine MsrA act -13 and MsrA conf 1.
COc1ccc(Br)cc1S(=O)(=O)n1ccnc1C was read as m5-HT2A agonist -3, Tb MetRS inh 0, MsrA inhibitor 0, AHR act 4, AI-2 QS mod 12 and bovine MsrA act -6.
For CN(C)c1ccc(/C=N/N2C(=S)SC(C)(C)C2N(O)C(=O)Nc2ccc([N+](=O)[O-])cc2)cc1 (centres undefined) the results were m5-HT2A agonist -4, Tb MetRS inh 0, MsrA inhibitor 6.1*, AHR act 2, AI-2 QS mod 23, bovine MsrA act -10 and MsrA conf 2.
Screening CC(Oc1cc2oc(=O)c3c(c2cc1Cl)CCCC3)C(=O)NCCN1CCOCC1 (centres undefined) returned m5-HT2A agonist -6, Tb MetRS inh 0, MsrA inhibitor 4, AHR act 4, AI-2 QS mod 19 and bovine MsrA act -1.
Screening CC1(C)CC(=O)C(C=Nc2ccc3[nH]ncc3c2)=C(O)C1 returned m5-HT2A agonist 2, Tb MetRS inh 0, MsrA inhibitor 5.6*, AHR act 5, AI-2 QS mod 21, bovine MsrA act -10 and MsrA conf 4.8*.
`Cc1ccc2nc(-c3ccccn3)cc(C(=O)N3CCN(c4ncccn4)CC3)c2c1` gave m5-HT2A agonist 0, Tb MetRS inh -1, MsrA inhibitor 0, AHR act 0, AI-2 QS mod 21 and bovine MsrA act -2.
For CCOC(=O)C1(C)CCN1C(=O)c1oc2ccccc2c1C (centres undefined) the results were m5-HT2A agonist 3, Tb MetRS inh 0, MsrA inhibitor -1 and bovine MsrA act -8.
Screening COC(=O)Cn1cnc2c(nnn2-c2cccc(OC)c2)c1=O returned m5-HT2A agonist 3, Tb MetRS inh -1, MsrA inhibitor 0, AHR act 0, AI-2 QS mod 52 and bovine MsrA act -2.
Screening NC(COCc1ccccc1)c1csc(Nc2cc(NCCCO)ncn2)n1 (centres undefined) returned m5-HT2A agonist -2, Tb MetRS inh 0, MsrA inhibitor -2 and bovine MsrA act -6.
For CCOC(=O)/C(C#N)=C1\C=CN(C)C(C)=N1 the results were m5-HT2A agonist 1, Tb MetRS inh 0, MsrA inhibitor 6.0*, AHR act 0, AI-2 QS mod 4, bovine MsrA act -13 and MsrA conf 4.
`Fc1ccccc1CSCc1nc2ccccc2[nH]1` gave m5-HT2A agonist -3, Tb MetRS inh 1, MsrA inhibitor 0, AHR act 37, AI-2 QS mod 12 and bovine MsrA act -3.
CCc1nc(N)c(C#N)c(-c2cccnc2)c1C was read as m5-HT2A agonist 0, Tb MetRS inh 1, MsrA inhibitor 4.7*, AHR act 0, AI-2 QS mod 5, bovine MsrA act -1 and MsrA conf 1.
Screening CCC(=O)Nc1cccc(NC(=S)NC(=O)c2ccccc2Cl)c1 returned m5-HT2A agonist 0, Tb MetRS inh 0, MsrA inhibitor 2, AHR act 5, AI-2 QS mod 1 and bovine MsrA act 0.
COc1ccc(CNC(=O)C2CCC(CNS(=O)(=O)c3ccccc3)CC2)cc1 (centres undefined) was read as m5-HT2A agonist 1, Tb MetRS inh 0, MsrA inhibitor 0, AHR act 2, AI-2 QS mod 20 and bovine MsrA act -6.
Screening Cc1ccc(C(=O)NCc2ccc(Cl)cc2)cc1S(=O)(=O)N1CCCCC1 returned m5-HT2A agonist -7, Tb MetRS inh 0, MsrA inhibitor 0, AHR act 1 and bovine MsrA act -7.
`O=C(N/N=C/c1ccco1)c1cc2ccccc2o1` gave m5-HT2A agonist -11, Tb MetRS inh 0, MsrA inhibitor 6.0*, AHR act 6, AI-2 QS mod 20, bovine MsrA act -6 and MsrA conf 7.6*.
`CCCCCOC(=O)C(C)c1c(C)[nH]c(=S)[nH]c1=O` (centres undefined) gave m5-HT2A agonist -2, Tb MetRS inh -1, MsrA inhibitor 13*, AHR act -2, AI-2 QS mod 13, bovine MsrA act -1 and MsrA conf 8.8*.
For COCCn1c(=NC(=O)c2cc(Cl)sc2Cl)sc2cc(S(N)(=O)=O)ccc21 the results were m5-HT2A agonist 1, Tb MetRS inh -2, MsrA inhibitor 0, AHR act 3, AI-2 QS mod 17 and bovine MsrA act -6.
CCOC(=O)c1c(C)[nH]c(C(=O)OC(C)C(=O)Nc2ccccc2OC)c1C (centres undefined) was read as m5-HT2A agonist 4, Tb MetRS inh 0, MsrA inhibitor 0, AHR act 18, AI-2 QS mod 9 and bovine MsrA act -1.
For C=CCN1C(=O)c2n[nH]c(C)c2C1c1ccc(C)cc1 (centres undefined) the results were MsrA inhibitor 0.
N#C/C(=C\C=C\c1ccccc1)C(=O)NCc1cccnc1 was read as m5-HT2A agonist -7, Tb MetRS inh -1, MsrA inhibitor 7.6*, AHR act 5, AI-2 QS mod 20, bovine MsrA act -4 and MsrA conf 6.8*.
Cc1cc(C)c(C#N)c(SCC(=O)N(CCC#N)c2ccc3c(c2)OCCO3)n1 was read as m5-HT2A agonist -10, Tb MetRS inh 0, MsrA inhibitor -1 and bovine MsrA act -2.
